Test results from ChEMBL document CHEMBL1138881, “Application of phosphoramidate ProTide technology significantly improves antiviral potency of carbocyclic adenosine derivatives” (J Med Chem, 2006).

Assays:
[1] = tested on: Human immunodeficiency virus 1; test: Antiviral activity against HIV1 3B in CEM cells; type: functional, organism-based; details: Human immunodeficiency virus 1, 3B, CCRF-CEM
Method in brief: (§1)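 CEM cells at 4.5 × 10⁵ cells/mL were infected with 100 CCID₅₀/mL of HIV-1 or HIV-2. Giant-cell formation was scored microscopically. EC₅₀ was the concentration preventing syncytium formation by 50%.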

[2] = tested on: Human immunodeficiency virus 2; test: Antiviral activity against HIV2 ROD in MT4 cells; type: functional, organism-based; details: Human immunodeficiency virus 2, ROD
Method in brief: (§2)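 MT-4 cells at 4.5 × 10⁵ cells/mL were infected with 100 CCID₅₀/mL of HIV-1 or HIV-2. Viable cells were then counted after trypan blue staining, and EC₅₀ was derived from these viable-cell counts.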

[3] = tested on: CEM cells (Homo sapiens); test: Cytotoxicity against CEM cells
[4] = tested on: Cynomolgus monkey; test: Metabolic stability in cynomolgus monkey intestine S9 fraction; type: ADME, Macaca fascicularis
Method in brief: (§3)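 Pooled cynomolgus S9 (liver or intestinal segments), test compound 10 µM final, 37 °C, DMSO <1% final; reaction started with NADPH 2.5 mM final. Aliquots taken at 0 (preincubation), 10, 20, 30 and 60 min, quenched with cold acetonitrile, centrifuged; supernatant parent measured by LC/MS/MS. Stability given as % remaining from pre- vs postincubation peak areas.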

[5] = tested on: Human immunodeficiency virus 2; test: Antiviral activity against HIV2 ROD in CEM cells; type: functional, organism-based; details: Human immunodeficiency virus 2, ROD, CCRF-CEM; method in brief: as §1
[6] = tested on: MT4; test: Cytotoxicity against MT4 cells; type: functional; details: Homo sapiens
Method in brief: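 Exponentially growing MT-4 cells were resuspended at 5 × 10⁵ cells/mL in RPMI 1640 with 20% FBS and 20% IL-2. They were infected with HIV-1 IIIB (100 × TCID₅₀ per well) for 1 h at 37 °C, with mock-infected cells run in parallel. The suspension was diluted 6-fold onto serially diluted compound and incubated for 5 days at 37 °C in 5% CO₂. MTS staining was read at 492 nm.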

[7] = tested on: Hepatitis B virus; test: Antiviral activity against HBV in HepG2 2.2.15 cells; type: functional, organism-based
Method in brief: (§4)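 HepG2 2.2.15 cells, which produce HBV constitutively, were seeded at 5 × 10³ per well. Drug-containing medium was replaced every other day for 9 days. Virions in the supernatant were captured on anti-HBsAg plates, and their DNA was quantified by PCR against an HBV standard curve and normalized to untreated cells. For cell growth, monolayers were ethanol-fixed and stained with bisbenzimide H33342, and fluorescence was compared with untreated cells. SI = CC₅₀/EC₅₀.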

[8] = tested on: Human immunodeficiency virus 1; test: Antiviral activity against HIV1 3B in MT4 cells; type: functional, organism-based; details: Human immunodeficiency virus 1, 3B; method in brief: as §2
[9] = tested on: Cynomolgus monkey; test: Metabolic stability in cynomolgus monkey liver S9 fraction; type: ADME, Macaca fascicularis; method in brief: as §3
[10] = tested on: HepG2; test: Cytotoxicity against HepG2 2.2.15 cells; type: functional; details: Homo sapiens; method in brief: as §4
[11] = tested on: HepG2; test: Selectivity index, CC50 for HepG2 2.2.15 cells/EC50 for HBV; type: functional; method in brief: as §4

| SMILES | EC50 [1] [µM] | EC50 [2] [µM] | CC50 [3] [µM] | Stability [4] [%] | EC50 [5] [µM] | CC50 [6] [µM] | EC50 [7] [µM] | EC50 [8] [µM] | Stability [9] [%] | CC50 [10] [µM] | Ratio CC50/EC50 [11] |
| --- | --- | --- | --- | --- | --- | --- | --- | --- | --- | --- | --- |
| COC(=O)[C@H](CC(C)C)NP(=O)(OC[C@H]1C=C[C@@H](n2cnc3c(N)ncnc32)C1)Oc1ccccc1 (stereo partly specified) | 0.42 | 0.13 | 70 | 75 | 0.56 | > 5 | 0.01 | 0.19 | 0 | 20 | – |
| CC(C)OC(=O)[C@H](C)NP(=O)(OC[C@H]1C=C[C@@H](n2cnc3c(N)ncnc32)C1)Oc1ccccc1 (stereo partly specified) | 0.3 | 0.22 | 84 | 90 | 0.25 | 91.4 | 0.006 | 0.15 | 8 | > 2 | – |
| C[C@H](NP(=O)(OC[C@H]1C=C[C@@H](n2cnc3c(N)ncnc32)C1)Oc1ccccc1)C(=O)OC(C)(C)C (stereo partly specified) | 2.93 | 3.08 | 130 | 96 | 3.67 | < 25 | 0.25 | < 0.26 | 1 | 170 | – |
| COC(=O)c1ccc(OP(=O)(N[C@@H](C)C(=O)OC)OC[C@H]2C=C[C@@H](n3cnc4c(N)ncnc43)C2)cc1 (stereo partly specified) | 0.13 | 0.056 | 12.9 | 48 | 0.13 | > 4 | 0.004 | 0.12 | 7 | > 2 | – |
| COC(=O)[C@H](C)NP(=O)(OC[C@H]1C=C[C@@H](n2cnc3c(N)ncnc32)C1)Oc1ccccc1 (stereo partly specified) | 0.13 | 0.043 | 18.1 | 74 | 0.09 | 6.4 | 0.017 | 0.03 | 24 | 1280 | 75000 |
| CCOC(=O)c1cccc(OP(=O)(N[C@@H](C)C(=O)OC)OC[C@H]2C=C[C@@H](n3cnc4c(N)ncnc43)C2)c1 (stereo partly specified) | 0.065 | 0.033 | 8.39 | 42 | 0.08 | 4.39 | 0.004 | 0.053 | 19 | > 2 | – |
| C[C@H](NP(=O)(OC[C@H]1C=C[C@@H](n2cnc3c(N)ncnc32)C1)Oc1ccccc1)C(=O)OCC(C)(C)C (stereo partly specified) | 0.067 | 0.03 | 19.5 | 57 | 0.083 | > 10 | 0.003 | 0.043 | 0 | 13 | – |
| COC(=O)[C@@H](NP(=O)(OC[C@H]1C=C[C@@H](n2cnc3c(N)ncnc32)C1)Oc1ccccc1)C(C)C (stereo partly specified) | 1 | 1.05 | 167 | 91 | 4.5 | < 25 | 0.02 | 0.64 | 2 | 120 | – |
| COC(=O)CNP(=O)(OC[C@H]1C=C[C@@H](n2cnc3c(N)ncnc32)C1)Oc1ccccc1 (stereo partly specified) | 13.5 | 5.73 | ≥ 250 | 85 | 20 | > 100 | 0.086 | 4.35 | 46 | > 2 | – |
